According to PubChem BioAssay AID624411 (The Scripps Research Institute Molecular Screening Center, 2012):
Activity calls are given as the source filed them.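 Rule for the calls: active = compounds blocking BCL-xL binding with IC50 of 10 µM or lower; inactive = the rest.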

Biological target: Bcl-2-like protein 1 (Homo sapiens) (UniProt Q07817)
Assay: Bcl-xL inhibition by probe candidates, late-stage follow-up, counter-screen for MCL1-BIM inhibitor project, biochemical, fluorescence polarization, probe report (AID 624411)
Settings: GST-BCL-xL / FITC-Bim BH3 fluorescence polarization
Method in brief: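 Assay system: Purified GST-Bcl-xL fusion protein, human Bcl-xL | Quantity: 12.5 nM GST-Bcl-xL | Also added: FITC-labelled Bim BH3 peptide probe at 4 nM | Schedule: Compound incubation 20 min at room temperature | Detection: Fluorescence polarization in millipolarization (mP) units | Evaluation: IC50 from fitted inhibition curve | Controls: DMSO and unlabeled Bim-BH3 peptide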

Sequence of Bcl-2-like protein 1 (Homo sapiens) (Q07817 whole entry, looked up): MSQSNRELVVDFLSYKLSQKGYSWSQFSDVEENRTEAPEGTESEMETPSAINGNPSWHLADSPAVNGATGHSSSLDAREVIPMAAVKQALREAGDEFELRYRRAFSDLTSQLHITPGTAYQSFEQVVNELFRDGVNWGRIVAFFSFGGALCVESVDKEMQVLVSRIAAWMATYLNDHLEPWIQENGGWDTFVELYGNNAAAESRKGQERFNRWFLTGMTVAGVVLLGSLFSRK

IC50: > 40 µM (inactive)
Structure (SMILES): CCN1CCN(C(c2ccc(C(F)(F)F)cc2)c2ccc3cccnc3c2O)CC1 (stereo unspecified)
